The subject of series [1] is MV4-11. Nature of the series: Induction of apoptosis in human MV4-11 cells assessed as early apoptotic cells at 0.50 uM incubated for 15 mins by Annexin-V/FITC staining based FACS analysis (reference value: 7.28%). Format: functional. Particulars: dose 0.5 µM, 0.25 h. The method, boiled down:
(§1)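 MV4-11 cells were dosed, then washed twice in cold PBS and resuspended in binding buffer at 1×10^6 cells/mL. Cells were stained with FITC-annexin V and propidium iodide for 15 min in the dark, diluted with binding buffer and analysed by flow cytometry within 1 h. Quadrants: LL viable, LR early apoptotic, UR late apoptotic. Duplicate experiments averaged; DMSO control.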

In series [2] the test system is MV4-11. Nature of the series: Induction of apoptosis in human MV4-11 cells assessed as early apoptotic cells at 4 uM incubated for 15 mins by Annexin-V/FITC staining based FACS analysis (reference value: 7.28%). The series is classed as functional. Particulars: 0.25 h. The method, boiled down:
as §1
In general terms: In flow cytometry, cells or beads pass a laser one at a time.

For series [3], the system named is MV4-11. Put plainly: Induction of apoptosis in human MV4-11 cells assessed as early apoptotic cells at 1 uM incubated for 15 mins by Annexin-V/FITC staining based FACS analysis (reference value: 7.28%). Conditions: 0.25 h. Format: functional. The procedure, abridged: as §1
Series [4] concerns MV4-11. Put plainly: Induction of apoptosis in human MV4-11 cells assessed as viable cells at 2 uM incubated for 15 mins by Annexin-V/FITC staining based FACS analysis (reference value: 84.58%). Format: functional. Conditions: MV4-11, 0.25 h, read-out: Activity. The procedure, abridged:
as §1

In series [5] the test system is MV4-11. Nature of the series: Induction of apoptosis in human MV4-11 cells assessed as viable cells at 1 uM incubated for 15 mins by Annexin-V/FITC staining based FACS analysis (reference value: 84.58%). The series is classed as functional. Conditions: MV4-11, 0.25 h, read-out: Activity. The procedure, abridged: as §1
The nature of series [6]: Cmax in Balb/c mouse at 50 mg/kg, ip by LC-MS/MS analysis. Format: ADME, organism-based. Details: route intraperitoneal, dose 50 mg/kg. Particulars: in vivo. The method, boiled down: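 Male BALB/c mice received a single intraperitoneal dose from a 50 mg/mL solution in 5% DMSO, 30% PEG400, 1% Tween80 and 64% saline. Blood was collected at several time points and the compound quantified by triple-quadrupole LC-MS/MS.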

In series [7] the test system is MV4-11. Nature of the series: Induction of apoptosis in human MV4-11 cells assessed as early apoptotic cells at 2 uM incubated for 15 mins by Annexin-V/FITC staining based FACS analysis (reference value: 0.70%). Format: functional. Conditions: 0.25 h. The procedure, abridged: as §1
A short description of series [8]: Stability in mouse plasma assessed as compound remaining measured after 15 mins. Format: ADME, cell-free. Conditions: read-out: Stability.
The test system of series [9] is MV4-11. Put plainly: Induction of apoptosis in human MV4-11 cells assessed as late apoptotic cells at 0.50 uM incubated for 15 mins by Annexin-V/FITC staining based FACS analysis (reference value: 4.17%). Format: functional. Particulars: dose 0.5 µM, 0.25 h. The method, boiled down:
as §1

Series [10] relates to MV4-11. Nature of the series: Induction of apoptosis in human MV4-11 cells assessed as viable cells at 0.25 uM incubated for 15 mins by Annexin-V/FITC staining based FACS analysis (reference value: 35.53%). Format: functional. Conditions: MV4-11, 0.25 h, read-out: Activity. The procedure, abridged:
as §1

Series [11] has as its system MV4-11. Nature of the series: Induction of apoptosis in human MV4-11 cells assessed as late apoptotic cells at 1 uM incubated for 15 mins by Annexin-V/FITC staining based FACS analysis (reference value: 4.17%). The series is classed as functional. Particulars: 0.25 h. The method, boiled down: as §1
Another series concerns the target Histone deacetylase 9 (Homo sapiens, UniProt Q9UKV0). Put plainly: Inhibition of full length human HDAC9 using FAM-labeled acetylated peptide as substrate by electrophoretic mobility shift assay. The procedure, abridged: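 Full-length human HDAC isoform enzymatic assay by electrophoretic mobility shift, using a FAM-labelled acetylated peptide substrate. […] Values are the mean of duplicate experiments with 95% confidence intervals.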
(In EMSA bound probe runs differently from free probe, usually more slowly.)

Each structure is given as a SMILES string.

Histone deacetylase 9, sequence (Q9UKV0 whole entry, canonical isoform): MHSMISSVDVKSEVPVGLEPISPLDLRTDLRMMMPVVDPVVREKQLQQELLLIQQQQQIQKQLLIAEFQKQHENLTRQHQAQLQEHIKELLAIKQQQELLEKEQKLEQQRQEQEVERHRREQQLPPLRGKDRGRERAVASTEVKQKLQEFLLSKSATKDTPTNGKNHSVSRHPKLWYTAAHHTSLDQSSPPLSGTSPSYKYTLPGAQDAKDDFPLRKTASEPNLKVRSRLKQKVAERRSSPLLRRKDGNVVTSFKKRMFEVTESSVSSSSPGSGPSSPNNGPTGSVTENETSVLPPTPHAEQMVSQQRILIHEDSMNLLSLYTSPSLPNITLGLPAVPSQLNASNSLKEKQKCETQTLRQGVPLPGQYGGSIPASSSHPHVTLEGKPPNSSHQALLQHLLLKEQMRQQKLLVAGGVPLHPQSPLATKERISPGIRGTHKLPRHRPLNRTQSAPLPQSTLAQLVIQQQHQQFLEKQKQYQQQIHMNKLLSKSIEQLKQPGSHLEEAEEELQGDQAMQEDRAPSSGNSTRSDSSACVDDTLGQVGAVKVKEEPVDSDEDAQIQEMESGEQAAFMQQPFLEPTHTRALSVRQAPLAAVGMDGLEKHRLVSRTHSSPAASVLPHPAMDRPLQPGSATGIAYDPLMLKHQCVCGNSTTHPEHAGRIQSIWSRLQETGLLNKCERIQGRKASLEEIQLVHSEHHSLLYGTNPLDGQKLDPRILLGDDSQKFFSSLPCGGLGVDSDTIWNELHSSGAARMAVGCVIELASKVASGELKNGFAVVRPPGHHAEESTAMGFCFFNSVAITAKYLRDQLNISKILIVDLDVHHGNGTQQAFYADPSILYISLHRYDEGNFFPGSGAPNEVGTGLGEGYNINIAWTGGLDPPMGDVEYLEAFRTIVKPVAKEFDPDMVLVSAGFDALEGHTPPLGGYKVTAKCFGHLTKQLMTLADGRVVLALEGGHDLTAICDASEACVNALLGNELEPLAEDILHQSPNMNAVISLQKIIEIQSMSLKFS

Regarding `O=C(CCCCCCNC(=O)c1cnc(N(c2ccccc2)c2ccccc2Cl)nc1)NO` [CITARINOSTAT], the Activity in the series on MV4-11 [1] amounted to 10.02%; in the series on MV4-11 [2], 38.98%; with MV4-11 [3] it was 16.25%. Also, the viability at 2 µM with MV4-11 [4] was found to be 42.4%. For the same compound, in the series with MV4-11 [5], the viability at 1 µM was determined as 68.4%.

Regarding `O=C(NO)c1ccc(CN(Cc2cccnc2)S(=O)(=O)c2cc(F)c(F)c(F)c2F)cc1`, the Cmax (in general, the maximum level reached in the sampled fluid or tissue) in series [6] was found to be 95.1 ng/mL. Besides, the Activity with MV4-11 [7] was determined as 2.45%; in the series with MV4-11 [9], 5.46%; in the series with MV4-11 [11], 6.87%. The remaining at 0.25 h in series [8] worked out at 88.1%. Besides, the viability at 0.25 µM in the series with MV4-11 [10] was determined as 33.1%. Also, on Histone deacetylase 9, the IC50 (usually the concentration needed to halve the response being measured) is 2750 nM.

Values taken from ChEMBL document CHEMBL5042469, “Unique Molecular Interaction with the Histone Deacetylase 6 Catalytic Tunnel: Crystallographic and Biological Characterization of a Model Chemotype” (J Med Chem, 2021).
